From ChEMBL document CHEMBL1128357, “Synthesis and biological properties of water-soluble p-boronophenylalanine derivatives. Relationship between water solubility, cytotoxicity, and cellular uptake” (J Med Chem, 1995)
Values after ≈ are worked out from the molar mass of the structure shown.

Test system: not listed separately
Assay: Solubility in water at room temperature
Assay type: physicochemical
Conditions: read-out: S
Procedure, shortened: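 Excess boron compound was dissolved, and the undissolved material was removed by membrane filtration. Boron concentration of the saturated solution was measured by ICP-AES. Three replicates, mean ± SE.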

Row | SMILES | solubility [mM]
1 | NC(Cc1ccc(B(O)O)cc1)C(=O)O (configuration not stated) | 7.7 (≈ 1.61 mg/mL)
2 | NC(Cc1ccc(B(O)O)cc1)C(=O)NC(COC(CO)CO)COC(CO)CO (configuration not stated) | 1200 (≈ 516 mg/mL)
3 | NC(Cc1ccc(B(O)O)cc1)C(=O)NC(CO)CO (configuration not stated) | 660 (≈ 186 mg/mL)
4 | NC(Cc1ccc(B(O)O)cc1)C(=O)NCCO (configuration not stated) | 600 (≈ 151 mg/mL)

Test system: B16
Assay: Cytotoxicity of compound towards B-16 melanoma cells, expressed as survival ratio of cells
Assay type: functional, Mus musculus
Conditions: not given

Row | SMILES | Survival ratio [%]
5 | NC(Cc1ccc(B(O)O)cc1)C(=O)O (configuration not stated) | 20
6 | NC(Cc1ccc(B(O)O)cc1)C(=O)NC(COC(CO)CO)COC(CO)CO (configuration not stated) | 62
7 | NC(Cc1ccc(B(O)O)cc1)C(=O)NC(CO)CO (configuration not stated) | 60
8 | NC(Cc1ccc(B(O)O)cc1)C(=O)NCCO (configuration not stated) | 60

Test system: TIG-1-20
Assay: Cytotoxicity of compound towards TIG-1-20 hybrobrast cells, expressed as survival ratio of cells
Assay type: functional, Homo sapiens
Conditions: not given

Row | SMILES | Survival ratio [%]
9 | NC(Cc1ccc(B(O)O)cc1)C(=O)O (configuration not stated) | 20
10 | NC(Cc1ccc(B(O)O)cc1)C(=O)NC(COC(CO)CO)COC(CO)CO (configuration not stated) | 73
11 | NC(Cc1ccc(B(O)O)cc1)C(=O)NC(CO)CO (configuration not stated) | 71
12 | NC(Cc1ccc(B(O)O)cc1)C(=O)NCCO (configuration not stated) | 66
